Test results taken from ChEMBL document CHEMBL4376884, “Toward a Rational Design of Polyamine-Based Zinc-Chelating Agents for Cancer Therapies” (J Med Chem, 2020).
Calls of active or inactive are those of the source. The rule behind the calls is not given here.

Key:
JeKo-1 = experiment: Antiproliferative activity against human JeKo1 cells assessed as reduction in cell viability at 10 uM incubated for 48 hrs by cell titer-glo assay; format: functional, cell-based
Summary of the method: (§1)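 Cells plated and treated 24 h later with 10 µM compound for 48 h; viable cells quantified by CellTiter-Glo ATP luminescence. Expressed as percentage of viable cells relative to untreated; mean ± SD of three independent experiments, each in triplicate.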

LN-229 [1] = experiment: Antiproliferative activity against human LN229 cells assessed as reduction in cell viability at 10 uM incubated for 48 hrs by cell titer-glo assay; format: functional, cell-based; summary of the method: as §1
U-87 MG = experiment: Antiproliferative activity against human U87MG cells assessed as reduction in cell viability at 10 uM incubated for 48 hrs by cell titer-glo assay; format: functional, cell-based; details: U-87MG ATCC; summary of the method: as §1
MCF7 = experiment: Antiproliferative activity against human MCF7 cells assessed as reduction in cell viability at 10 uM incubated for 48 hrs by cell titer-glo assay; format: functional, cell-based; summary of the method: as §1
LN-229 [2] = experiment: Induction of cell morphological changes in human LN229 cells assessed as random membrane blebbing at 10 uM incubated for 24 to 48 hrs by phase contrast microscopy; format: functional, cell-based
Summary of the method: (§2)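 LN229 and PC3 cells exposed to 10 µM compound for the indicated time-points, then imaged live by phase-contrast microscopy for morphology.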

LN-229 [3] = experiment: Induction of cell morphological changes in human LN229 cells assessed as loss of cell adherence at 10 uM incubated for 24 to 48 hrs by phase contrast microscopy; format: functional, cell-based; summary of the method: as §2
LN-229 [4] = experiment: Induction of cell morphological changes in human LN229 cells assessed as cell shrinkage at 10 uM incubated for 24 to 48 hrs by phase contrast microscopy; format: functional, cell-based; summary of the method: as §2
Z-138 = experiment: Antiproliferative activity against human Z138 cells assessed as reduction in cell viability incubated for 48 hrs by cell titer-glo assay; format: functional, cell-based; details: Z-138, 48 h
Summary of the method: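 Dose-response: cells plated, treated 24 h later for 48 h, then ATP measured by CellTiter-Glo luminescence. IC50 given as mean ± SD from three independent experiments, each in triplicate. Fibroblasts came from individuals. Cells were kept in RPMI or DMEM with 10% heat-inactivated FBS and penicillin/streptomycin at 37 °C, 5% CO2.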

LN-229 [5] = experiment: Cell cycle arrest in human LN229 cells assessed as cell accumulation at G1 phase at 10 uM incubated for 24 hrs by propidium iodide staining based flow cytometry analysis relative to control; format: functional
PC-3 [6] = experiment: Cell cycle arrest in human PC3 cells assessed as cell accumulation at S phase at 10 uM incubated for 24 hrs by propidium iodide staining based flow cytometry analysis relative to control; format: functional
PC-3 [7] = experiment: Cell cycle arrest in human PC3 cells assessed as cell accumulation at G2/M phase at 10 uM incubated for 24 hrs by propidium iodide staining based flow cytometry analysis relative to control; format: functional
PC-3 [8] = experiment: Cell cycle arrest in human PC3 cells assessed as cell accumulation at S phase at 10 uM incubated for 48 hrs by propidium iodide staining based flow cytometry analysis relative to control; format: functional
LN-229 [9] = experiment: Induction of cellular senescence in human LN229 cells assessed as increase in beta-gal-positive cells at 10 uM incubated for 24 hrs by X-Gal staining based microscopic assay relative to control; format: functional
LN-229 [10] = experiment: Induction of cellular senescence in human LN229 cells assessed as larger volume of cell at 10 uM incubated for 24 hrs by phase contrast microscopy; format: functional, cell-based
Summary of the method: (§3)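 LN229 and PC3 cells, 12×10^4 per well in 6-well plates, treated with 10 µM compound for 24 h. Senescence-associated β-gal staining: fixed in 2% formaldehyde/0.2% glutaraldehyde for 10 min at RT, stained with 1 mg/mL X-gal at 37 °C for 24 h without CO2. Blue cells counted in at least 10 fields at 10x and given as percent of total; four independent experiments. Morphology viewed by phase contrast at ×100.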

PC-3 [11] = experiment: Induction of cellular senescence in human PC3 cells assessed as wider cells at 10 uM incubated for 24 hrs by phase contrast microscopy; format: functional, cell-based; summary of the method: as §3
Jurkat = experiment: Induction of apoptosis in human Jurkat cells assessed as increase in caspase-3/7 activation at 10 uM incubated for 48 hrs by luminometric caspase-glo 3/7 assay; format: functional, cell-based
Summary of the method: (§4)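 Cells in RPMI or DMEM with 10% heat-inactivated FBS and penicillin/streptomycin, 37 °C, 5% CO2, treated with 10 µM compound for 48 h. Caspase-3 and caspase-7 activity read by luminescent Caspase-Glo 3/7 assay, reported as fold induction over untreated cells; mean ± SD of three independent experiments, each in triplicate.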

Homo sapiens [12] = species: Homo sapiens; experiment: Induction of apoptosis in human JMV2 cells assessed as increase in caspase-3/7 activation at 10 uM incubated for 48 hrs by luminometric caspase-glo 3/7 assay; format: functional, cell-based; summary of the method: as §4
Homo sapiens [13] = species: Homo sapiens; experiment: Induction of apoptosis in human UPN2 cells assessed as increase in caspase-3/7 activation at 10 uM incubated for 48 hrs by luminometric caspase-glo 3/7 assay; format: functional, cell-based; summary of the method: as §4
SW480 = experiment: Induction of apoptosis in human SW480 cells assessed as increase in caspase-3/7 activation at 10 uM incubated for 48 hrs by luminometric caspase-glo 3/7 assay; format: functional, cell-based; summary of the method: as §4
LN-229 [14] = experiment: Induction of apoptosis in human LN229 cells assessed as increase in caspase-3/7 activation at 10 uM incubated for 48 hrs by luminometric caspase-glo 3/7 assay; format: functional, cell-based; summary of the method: as §4
PC-3 [15] = experiment: Induction of apoptosis in human PC3 cells assessed as late apoptotic cells at 10 uM incubated for 72 hrs by annexin V-FITC and propidium iodide staining based flow cytometry analysis (reference value: 0.52 %); format: functional
PC-3 [16] = experiment: Induction of apoptosis in human PC3 cells assessed as necrotic cells at 10 uM incubated for 72 hrs by annexin V-FITC and propidium iodide staining based flow cytometry analysis (reference value: 0.30 %); format: functional
DNA = experiment: Induction of DNA damage in human LN229 cells assessed as gammaH2AX phosphorylation at Ser139 residue at 10 uM incubated for 4 hrs by Flow cytometry analysis; format: cell-based
Summary of the method: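 Z-138 and LN229 cells treated 4 h with 10 µM compound or 1 µM doxorubicin. Fixed in 3.7% formaldehyde on ice, permeabilized with 0.2% Triton X, stained with rabbit anti-pS139 H2A.X (1:400) and Alexa 555 secondary, then analysed by flow cytometry. Fold γH2AX fluorescence versus untreated; mean ± SD of three experiments.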

LN-229 [17] = experiment: Antiproliferative activity against human LN229 cells assessed as reduction in cell viability at 10 uM incubated for 48 hrs in presence of Zn2+ ion by MTT assay; format: functional, cell-based
Summary of the method: (§5)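 LN229 and PC3 cells plated, then 24 h later given 10 µM compound with or without 15 µM ZnCl2, CuCl2, FeCl2 or FeCl3 for 48 h. Medium replaced, MTT (12 mM solution) added for 4 h, formazan dissolved in DMSO, absorbance read at 540 nm. Percent viable versus untreated; mean ± SD of three experiments in triplicate.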

LN-229 [18] = experiment: Antiproliferative activity against human LN229 cells assessed as reduction in cell viability at 10 uM incubated for 48 hrs in presence of Fe2+ ion by MTT assay; format: functional, cell-based; summary of the method: as §5
PC-3 [19] = experiment: Induction of apoptosis in human PC3 cells assessed as increase in early and late apoptotic cells at 10 uM incubated for 72 hrs by annexin V-FITC and propidium iodide staining based flow cytometry analysis relative to control; format: functional
PC-3 [20] = experiment: Cell cycle arrest in human PC3 cells assessed as cell accumulation at sub-G1 phase at 10 uM incubated for 48 hrs by propidium iodide staining based flow cytometry analysis relative to control; format: functional

Compound | Activity (JeKo-1) | Activity (LN-229 [1]) | Activity (U-87 MG) | Activity (MCF7) | Activity (LN-229 [2]) | Activity (LN-229 [3]) | Activity (LN-229 [4]) | IC50 (Z-138) [µM] | Activity (LN-229 [5]) [%] | Activity (PC-3 [6]) [%] | Activity (PC-3 [7]) [%] | Activity (PC-3 [8]) [%] | Activity (LN-229 [9]) | Activity (LN-229 [10]) | Activity (PC-3 [11]) | Activity (Jurkat) | Activity (Homo sapiens [12]) | Activity (Homo sapiens [13]) | Activity (SW480) | Activity (LN-229 [14]) | also measured
CN(CCNCc1ccccn1)CCNCc1ccccn1 | Active | Active | Active | Active | Active | Active | Active | 4.85 | 62.1 | 9.2 | 19.7 | 7.2 | Active | Active | Active | Active | Active | Active | Active | Active | Activity (PC-3 [15]): 12.63%; Activity (PC-3 [16]): 3.5%; Activity (DNA): inactive; Activity (LN-229 [17]): inactive; Activity (LN-229 [18]): Active; fold change (FC) (PC-3 [19]): 30; Activity (PC-3 [20]): 19.6%
c1ccc(CNCCN(CCNCc2ccccn2)Cc2ccc3ccccc3c2)nc1 | Active | Active | Active | Active | Active | Active | Active | 3.07 | 63.1 | 8.9 | 17.2 | 7.7 | 90% | Active | Active | Active | Active | Active | Active | Active | Activity (PC-3 [15]): 11.68%; Activity (PC-3 [16]): 2.32%; Activity (DNA): inactive; Activity (LN-229 [17]): inactive; Activity (LN-229 [18]): Active; fold change (FC) (PC-3 [19]): 30; Activity (PC-3 [20]): 4.8%
